Reference: ChEMBL document CHEMBL1799944, “New 2-heterocyclyl-imidazo[2,1-i]purin-5-one derivatives as potent and selective human A3 adenosine receptor antagonists” (J Med Chem, 2011)

Assays:
[1] = target: Adenosine receptors; A1 & A3 (Homo sapiens) (UniProt P30542+P0DMS8); assay: Ratio of Ki for human adenosine A1 receptor to Ki for human adenosine A3 receptor
Homo sapiens = species: Homo sapiens; assay: Ratio of Ki for human adenosine A2A receptor to Ki for human adenosine A3 receptor
Adenosine receptor A3 [2] = target: T1, Adenosine receptor A3 (Homo sapiens, UniProt P0DMS8); assay: Antagonist activity human adenosine A3 receptor expressed in CHO cells assessed as blockade of Cl-IB-MECA-mediated inhibition of forskolin-stimulated [3H]cAMP accumulation after 150 mins by scintillation counter; assay type: functional, cell-based
T1 sequence (P0DMS8 whole entry): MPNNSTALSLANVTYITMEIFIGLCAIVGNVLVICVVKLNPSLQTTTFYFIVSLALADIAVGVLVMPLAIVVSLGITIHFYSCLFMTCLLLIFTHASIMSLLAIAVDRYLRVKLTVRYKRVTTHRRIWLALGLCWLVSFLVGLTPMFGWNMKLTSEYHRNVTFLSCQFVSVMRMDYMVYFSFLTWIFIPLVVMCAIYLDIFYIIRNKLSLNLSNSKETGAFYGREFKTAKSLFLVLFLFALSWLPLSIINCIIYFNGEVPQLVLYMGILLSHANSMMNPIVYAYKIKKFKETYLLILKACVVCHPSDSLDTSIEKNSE
How it was run: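 hA3-expressing CHO cells (1 x 10^6 cells/assay), preincubated 10 min at 37 °C in saline buffer pH 7.4 with adenosine deaminase 2 IU/mL and Ro 20-1724. Antagonism of 100 nM Cl-IB-MECA inhibition of cAMP in presence of 1 μM forskolin. Stopped with cold TCA. cAMP by [3H]cAMP competition protein binding (4 °C, 150 min), scintillation counting. IC50 from sigmoid nonlinear regression, mean ± SEM.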

[3] = target: T2, Adenosine receptor A2b (Homo sapiens) (UniProt P29275); assay: Antagonist activity human adenosine A2B receptor expressed in CHO cells assessed as inhibition of NECA-mediated [3H]cAMP accumulation at =<5000 nM after 150 mins by scintillation counter; assay type: functional, cell-based
T2 sequence (whole entry): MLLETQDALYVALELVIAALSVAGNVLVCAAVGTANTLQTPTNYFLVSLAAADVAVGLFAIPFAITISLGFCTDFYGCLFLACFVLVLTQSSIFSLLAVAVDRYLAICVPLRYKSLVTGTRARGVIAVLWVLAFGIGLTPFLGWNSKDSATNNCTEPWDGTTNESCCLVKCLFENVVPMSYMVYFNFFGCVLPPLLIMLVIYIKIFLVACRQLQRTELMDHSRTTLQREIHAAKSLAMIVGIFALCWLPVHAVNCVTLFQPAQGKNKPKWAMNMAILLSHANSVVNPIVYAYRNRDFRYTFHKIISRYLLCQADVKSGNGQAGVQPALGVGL
How it was run: (§1)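 Intact CHO cells expressing hA2B (1 x 10^6 cells/assay), preincubated 10 min at 37 °C in saline buffer pH 7.4 with 2 IU/mL adenosine deaminase and Ro 20-1724. Antagonism of 100 nM NECA-stimulated cAMP rise. Stopped with cold 6% TCA, ether-extracted. cAMP measured by competition binding with [3H]cAMP and beef adrenal binding protein (4 °C, 150 min), charcoal separation, scintillation counting. IC50 by sigmoid nonlinear regression, mean ± SEM.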

Adenosine receptor A2b = target: T3, Adenosine receptor A2b (Homo sapiens, UniProt P29275); assay: Antagonist activity human adenosine A2B receptor expressed in CHO cells assessed as inhibition of NECA-mediated [3H]cAMP accumulation after 150 mins by scintillation counter; assay type: functional, cell-based; how it was run: as §1
T3 sequence (P29275 whole entry): T2 sequence (whole entry)

Adenosine receptor A3 [4] = target: T1, Adenosine receptor A3; assay: Displacement of [3H]MRE 3008F20 from human adenosine A3 receptor expressed in CHO cells after 120 mins by scintillation spectrometry; assay type: cell-based
How it was run: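 Membranes from hA3 CHO cells (50 μg protein/assay) in 50 mM Tris HCl, 10 mM MgCl2, 1 mM EDTA pH 7.4, adenosine deaminase-treated. Incubated with 1 nM [3H]MRE 3008F20 and 6-8 ligand concentrations, 120 min at 4 °C. Nonspecific defined with 1 μM MRE 3008F20 (~25% of total). GF/B filtration, three ice-cold washes, scintillation counting. Ki via Cheng-Prusoff; geometric mean, 95% confidence limits, n = 3-6.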

Adenosine receptor A2a [5] = target: T4, Adenosine receptor A2a (Homo sapiens, UniProt P29274); assay: Displacement of [3H]ZM 241385 from human adenosine A2A receptor expressed in CHO cells at <=5000 nM after 60 mins by scintillation spectrometry; assay type: cell-based
T4 sequence (P29274 whole entry): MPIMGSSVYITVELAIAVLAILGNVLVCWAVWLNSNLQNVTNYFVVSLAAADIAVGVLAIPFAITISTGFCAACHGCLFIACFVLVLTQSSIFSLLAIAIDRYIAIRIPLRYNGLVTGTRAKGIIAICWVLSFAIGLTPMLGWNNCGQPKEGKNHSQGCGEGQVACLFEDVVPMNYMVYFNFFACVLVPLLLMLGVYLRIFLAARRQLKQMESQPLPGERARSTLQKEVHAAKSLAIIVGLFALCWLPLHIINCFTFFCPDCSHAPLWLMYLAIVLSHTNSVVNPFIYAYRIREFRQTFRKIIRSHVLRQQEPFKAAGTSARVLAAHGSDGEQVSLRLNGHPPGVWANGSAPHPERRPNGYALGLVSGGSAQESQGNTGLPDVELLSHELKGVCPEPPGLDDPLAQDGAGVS

Adenosine receptor A2a [6] = target: T4, Adenosine receptor A2a; assay: Displacement of [3H]ZM 241385 from human adenosine A2A receptor expressed in CHO cells after 60 mins by scintillation spectrometry; assay type: cell-based
[7] = target: T5, Adenosine receptor A1 (Homo sapiens) (UniProt P30542); assay: Displacement of [3H]DPCPX from human adenosine A1 receptor expressed in CHO cells at =<5000 nM after 120 mins by scintillation spectrometry; assay type: cell-based
T5 sequence (whole entry): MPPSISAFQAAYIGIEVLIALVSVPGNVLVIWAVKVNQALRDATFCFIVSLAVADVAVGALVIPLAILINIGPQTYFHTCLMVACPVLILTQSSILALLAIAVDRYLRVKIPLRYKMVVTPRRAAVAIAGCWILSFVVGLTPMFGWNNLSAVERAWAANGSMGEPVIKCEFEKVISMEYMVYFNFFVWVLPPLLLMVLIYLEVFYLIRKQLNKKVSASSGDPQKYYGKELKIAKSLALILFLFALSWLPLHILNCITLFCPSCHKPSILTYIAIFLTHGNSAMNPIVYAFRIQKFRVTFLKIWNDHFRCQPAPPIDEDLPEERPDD
How it was run: (§2)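 hA1 CHO membranes (50 μg protein/assay) in 50 mM Tris HCl pH 7.4, pretreated with adenosine deaminase 2 UI/mL for 30 min at 37 °C. Incubated with 1 nM [3H]DPCPX plus 6-8 ligand concentrations for 120 min at 25 °C. Nonspecific binding defined with 1 μM DPCPX. Ki from IC50 by Cheng-Prusoff; geometric means with 95% confidence limits.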

Adenosine receptor A1 = target: T6, Adenosine receptor A1 (Homo sapiens, UniProt P30542); assay: Displacement of [3H]DPCPX from human adenosine A1 receptor expressed in CHO cells after 120 mins by scintillation spectrometry; assay type: cell-based; how it was run: as §2
T6 sequence (P30542 whole entry): T5 sequence (whole entry)

[8] = Solubility of compound in water; assay type: physicochemical
Adenosine receptor A3 [9] = target: T1, Adenosine receptor A3; assay: Inverse agonist activity at human recombinant A3 adenosine receptor expressed CHO cells by [35S]GTPgammaS binding assay; assay type: functional, cell-based

| Ratio Ki [1] | Ratio Ki (Homo sapiens) | IC50 (Adenosine receptor A3 [2]) | inhibition [3] | IC50 (Adenosine receptor A2b) | Ki (Adenosine receptor A3 [4]) | inhibition (Adenosine receptor A2a [5]) | Ki (Adenosine receptor A2a [6]) | inhibition [7] | Ki (Adenosine receptor A1) | solubility [8] | IC50 (Adenosine receptor A3 [9]) | SMILES |
| --- | --- | --- | --- | --- | --- | --- | --- | --- | --- | --- | --- | --- |
| 1800 | > 1800 | 20.4 nM | 11% | > 5 µM | 2.68 nM | 5% | > 5 µM | 35% | > 5 µM | – | – | COc1cc(-c2nc3c([nH]2)C2=NC(C)CN2C(=O)N3Cc2ccccc2)on1 (racemic) |
| – | – | – | – | – | – | – | – | – | – | > 100 mg/mL | – | CCCN1C(=O)N2C[C@@H](CC)N=C2c2[nH]c(C34CCC(O)(CC3)CC4)nc21 |
| > 400 | 330 | – | 24% | > 5 µM | 12.2 nM | 9% | > 5 µM | 22% | > 5 µM | – | – | Cc1cc(-c2nc3c([nH]2)C2=NC(C)CN2C(=O)N3Cc2ccccc2)nn1C (configuration not stated) |
| 2100 | 2100 | 14.5 nM | 13% | > 5 µM | 2.36 nM | 1% | > 5 µM | 30% | > 5 µM | – | – | C=CCN1C(=O)N2CC(C)N=C2c2[nH]c(-c3cc(OC)nn3C)nc21 (racemic) |
| – | 330 | – | 16% | > 5 µM | 12.5 nM | 1% | > 5 µM | 20% | > 5 µM | – | – | C=CCN1C(=O)N2CC(CC)N=C2c2[nH]c(-c3cc(C)n(C)n3)nc21 (racemic) |
| – | – | – | – | – | – | – | – | – | – | – | 4 nM | CC[C@@H]1CN2C(=O)N(C)c3nc(-c4cc(Cl)cc(Cl)c4Cl)[nH]c3C2=N1 |
| – | 330 | – | 27% | > 5 µM | 15 nM | 13% | > 5 µM | 28% | > 5 µM | – | – | CCC1CN2C(=O)N(Cc3ccccc3)c3nc(-c4cc(C)n(C)n4)[nH]c3C2=N1 (racemic) |
